Active and inactive are the calls of the source. No cut-off for these calls is given here. Where a SMILES comes first, the peptide text is derived from it. Bridges are numbered along the chain shown (N, C = ends).
molecular target: T1, L-lactate dehydrogenase A chain (Homo sapiens, UniProt P00338); experiment: Binding affinity to recombinant full length N-terminal His-tagged human LDHA expressed in Escherichia coli assessed as reduction in fluorecence recovery measured after 2 hrs by tryptophan fluorescence emission assay
Procedure, shortened: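 Intrinsic Trp fluorescence: 4 µM LDHA (stock) dissociated 2 min in 0.1 M glycine pH 2.5, then peptide added in 0.25 M phosphate pH 7.6, 1 mM EDTA. No-LDHA blank subtracted. Zero set at pH 2.5 and maximum at the pH 2.5→7.4 control. LDH5 final 0.6 µM.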

Structure (SMILES)	Activity
CC[C@H](C)[C@@H]1NC(=O)CNC(=O)[C@H](CCCNC(=N)N)NC(=O)[C@H](Cc2ccc(O)cc2)NC(=O)[C@@H]2CSSC[C@H](NC1=O)C(=O)N[C@@H](C(C)C)C(=O)N[C@@H]([C@@H](C)O)C(=O)N[C@@H](Cc1ccc(O)cc1)C(=O)N[C@H](C(=O)N[C@@H](CCCNC(=N)N)C(=O)NCC(=O)N[C@@H](CCCNC(=N)N)C(=O)O)CSSC[C@H](NC(=O)CN)C(=O)N[C@@H](CCCNC(=N)N)C(=O)N[C@@H](CCCNC(=N)N)C(=O)N[C@@H](CC(C)C)C(=O)N2 (H-GCRRLCYRGICVTYCRGR-OH; disulfide 2-15, 6-11)	Dose-Dependent Effect
CC(C)C[C@@H]1NC(=O)[C@H](CCCNC(=N)N)NC(=O)[C@H](CCCNC(=N)N)NC(=O)[C@@H](NC(=O)CN)CSSC[C@@H](C(=O)N[C@@H](CCCNC(=N)N)C(=O)NCC(=O)N[C@@H](CCCNC(=N)N)C(=O)O)NC(=O)[C@H](C(C)C)NC(=O)[C@H]([C@@H](C)O)NC(=O)[C@H](Cc2ccccc2)NC(=O)[C@@H]2CSSC[C@H](NC1=O)C(=O)N[C@@H](CC(=O)O)C(=O)N[C@@H](CCCNC(=N)N)C(=O)N[C@@H](Cc1ccccc1)C(=O)N[C@@H](C)C(=O)N2 (H-GCRRLCDRFACFTVCRGR-OH; disulfide 2-15, 6-11)	inactive

molecular target: T1, L-lactate dehydrogenase A chain; experiment: Inhibition of recombinant full length N-terminal His-tagged human LDHA expressed in Escherichia coli using pyruvate as substrate and NADH as cofactor incubated for 2 hrs by fluorescence assay
Procedure, shortened: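 Reassociation activity assay: 900 nM LDHA stock in phosphate pH 7.4/EDTA/0.05% BSA, acidified 2 min with glycine pH 2.5/BSA. Peptide added in 0.25 M phosphate pH 7.6 and incubated 2 h at RT. Aliquot diluted, then pyruvate (3 mM final) and NADH (0.3 mM final) added. IC50 from dose-response fit.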

Structure (SMILES)	IC50
CC[C@H](C)[C@@H]1NC(=O)[C@H](Cc2ccc(O)cc2)NC(=O)[C@H](CC(N)=O)NC(=O)[C@@H]2CSSC[C@H](NC(=O)[C@H](CC(C)C)NC(=O)[C@H](CCCNC(=N)N)NC(=O)[C@H](CCCNC(=N)N)NC(=O)[C@@H](NC(=O)CN)CSSC[C@@H](C(=O)N[C@@H](CCCNC(=N)N)C(=O)NCC(=O)N[C@@H](CCCNC(=N)N)C(=O)O)NC1=O)C(=O)N[C@@H](Cc1ccc(O)cc1)C(=O)N[C@@H](CCCCN)C(=O)N[C@@H](CCC(N)=O)C(=O)N[C@@H](CC(C)C)C(=O)N2	> 40 µM
CC[C@H](C)[C@H](NC(=O)CNC(=O)[C@H](CC(N)=O)NC(=O)[C@H](CCC(N)=O)NC(C)=O)C(=O)N[C@@H](CO)C(=O)N[C@@H](CC(=O)O)C(=O)N[C@@H](CC(C)C)C(=O)N[C@H](C(=O)N[C@@H](CCCCN)C(N)=O)C(C)C	> 40 µM
CC(C)C[C@@H]1NC(=O)[C@H](CCCNC(=N)N)NC(=O)[C@H](CCCNC(=N)N)NC(=O)[C@@H](NC(=O)CN)CSSC[C@@H](C(=O)N[C@@H](CCCNC(=N)N)C(=O)NCC(=O)N[C@@H](CCCNC(=N)N)C(=O)O)NC(=O)[C@H](C(C)C)NC(=O)[C@H](CC(C)C)NC(=O)[C@H](CC(=O)O)NC(=O)[C@@H]2CSSC[C@H](NC1=O)C(=O)N[C@@H](Cc1ccc(O)cc1)C(=O)N[C@@H](CCCCN)C(=O)N[C@@H](CCC(N)=O)C(=O)N[C@@H](CCCNC(=N)N)C(=O)N2	27.3 µM
CC[C@H](C)[C@@H]1NC(=O)CNC(=O)[C@H](CCCNC(=N)N)NC(=O)[C@H](Cc2ccc(O)cc2)NC(=O)[C@@H]2CSSC[C@H](NC1=O)C(=O)N[C@@H](C(C)C)C(=O)N[C@@H]([C@@H](C)O)C(=O)N[C@@H](Cc1ccc(O)cc1)C(=O)N[C@H](C(=O)N[C@@H](CCCNC(=N)N)C(=O)NCC(=O)N[C@@H](CCCNC(=N)N)C(=O)O)CSSC[C@H](NC(=O)CN)C(=O)N[C@@H](CCCNC(=N)N)C(=O)N[C@@H](CCCNC(=N)N)C(=O)N[C@@H](CC(C)C)C(=O)N2 (H-GCRRLCYRGICVTYCRGR-OH; disulfide 2-15, 6-11)	24.8 µM
CC(C)C[C@@H]1NC(=O)[C@H](CCCNC(=N)N)NC(=O)[C@H](CCCNC(=N)N)NC(=O)[C@@H](NC(=O)CN)CSSC[C@@H](C(=O)N[C@@H](CCCNC(=N)N)C(=O)NCC(=O)N[C@@H](CCCNC(=N)N)C(=O)O)NC(=O)[C@H](C(C)C)NC(=O)[C@H]([C@@H](C)O)NC(=O)[C@H](Cc2ccccc2)NC(=O)[C@@H]2CSSC[C@H](NC1=O)C(=O)N[C@@H](CC(=O)O)C(=O)N[C@@H](CCCNC(=N)N)C(=O)N[C@@H](Cc1ccccc1)C(=O)N[C@@H](Cc1c[nH]c3ccccc13)C(=O)N2	10.4 µM
CC[C@H](C)[C@@H]1NC(=O)CNC(=O)[C@H](CCCNC(=N)N)NC(=O)[C@H](Cc2ccc(O)cc2)NC(=O)[C@@H]2CSSC[C@H](NC1=O)C(=O)N[C@@H](Cc1ccc(O)cc1)C(=O)N[C@@H](CCCNC(=N)N)C(=O)N[C@@H](CCCNC(=N)N)C(=O)N[C@H](C(=O)N[C@@H](CCCNC(=N)N)C(=O)NCC(=O)O)CSSC[C@H](NC(=O)[C@H](Cc1c[nH]c3ccccc13)NC(=O)[C@@H](N)CCCCN)C(=O)N[C@@H](Cc1ccccc1)C(=O)N[C@@H](CCCNC(=N)N)C(=O)N[C@@H](C(C)C)C(=O)N2	29.1 µM
CC(=O)N1CCC[C@H]1C(=O)N[C@H](C(=O)N[C@@H](CCC(N)=O)C(=O)N[C@@H](CCCNC(=N)N)C(=O)N[C@H](C(=O)NCC(N)=O)[C@@H](C)O)C(C)C	> 40 µM
CC(C)C[C@@H]1NC(=O)[C@H](CCCNC(=N)N)NC(=O)[C@H](CCCNC(=N)N)NC(=O)[C@@H](NC(=O)CN)CSSC[C@@H](C(=O)N[C@@H](CCCNC(=N)N)C(=O)NCC(=O)N[C@@H](CCCNC(=N)N)C(=O)O)NC(=O)[C@H](C(C)C)NC(=O)[C@H]([C@@H](C)O)NC(=O)[C@H](Cc2ccccc2)NC(=O)[C@@H]2CSSC[C@H](NC1=O)C(=O)N[C@@H](CC(=O)O)C(=O)N[C@@H](CCCNC(=N)N)C(=O)N[C@@H](Cc1ccccc1)C(=O)N[C@@H](C)C(=O)N2 (H-GCRRLCDRFACFTVCRGR-OH; disulfide 2-15, 6-11)	> 40 µM
CC(=O)NCC(=O)N[C@@H](CC(N)=O)C(=O)N[C@@H](Cc1ccc(O)cc1)C(=O)N[C@H](C(=O)N[C@@H](Cc1c[nH]c2ccccc12)C(=O)N[C@@H](CC(C)C)C(N)=O)[C@@H](C)O	> 40 µM
CC(C)C[C@@H]1NC(=O)[C@H](CCCNC(=N)N)NC(=O)[C@H](CCCNC(=N)N)NC(=O)[C@@H](NC(=O)CN)CSSC[C@@H](C(=O)N[C@@H](CCCNC(=N)N)C(=O)NCC(=O)N[C@@H](CCCNC(=N)N)C(=O)O)NC(=O)[C@H](C(C)C)NC(=O)[C@H]([C@@H](C)O)NC(=O)[C@H](Cc2ccccc2)NC(=O)[C@@H]2CSSC[C@H](NC1=O)C(=O)N[C@@H]([C@@H](C)O)C(=O)NCC(=O)N[C@@H](CCC(N)=O)C(=O)N[C@@H](CCCNC(=N)N)C(=O)N2	> 40 µM
CC(C)C[C@@H]1NC(=O)[C@H](CCCNC(=N)N)NC(=O)[C@H](CCCNC(=N)N)NC(=O)[C@@H](NC(=O)CN)CSSC[C@@H](C(=O)N[C@@H](CCCNC(=N)N)C(=O)NCC(=O)N[C@@H](CCCNC(=N)N)C(=O)O)NC(=O)[C@H](C(C)C)NC(=O)[C@H](CCC(N)=O)NC(=O)[C@H](CCCNC(=N)N)NC(=O)[C@@H]2CSSC[C@H](NC1=O)C(=O)N[C@@H](Cc1ccc(O)cc1)C(=O)N[C@@H](CCCCN)C(=O)N[C@@H](CCC(N)=O)C(=O)NCC(=O)N2	41.4 µM
CC(C)C[C@@H]1NC(=O)[C@H](CCCNC(=N)N)NC(=O)[C@H](CCCNC(=N)N)NC(=O)[C@@H](NC(=O)CN)CSSC[C@@H](C(=O)N[C@@H](CCCNC(=N)N)C(=O)NCC(=O)N[C@@H](CCCNC(=N)N)C(=O)O)NC(=O)[C@H](C(C)C)NC(=O)[C@H]([C@@H](C)O)NC(=O)[C@H](Cc2ccccc2)NC(=O)[C@@H]2CSSC[C@H](NC1=O)C(=O)N[C@@H](Cc1c[nH]c3ccccc13)C(=O)N[C@@H](Cc1ccccc1)C(=O)N[C@@H](CCCNC(=N)N)C(=O)N[C@@H](Cc1ccc(O)cc1)C(=O)N2	4.5 µM
CC(C)C[C@@H]1NC(=O)[C@H](CCCNC(=N)N)NC(=O)[C@H](CCCNC(=N)N)NC(=O)[C@@H](NC(=O)CN)CSSC[C@@H](C(=O)N[C@@H](CCCNC(=N)N)C(=O)NCC(=O)N[C@@H](CCCNC(=N)N)C(=O)O)NC(=O)[C@H](Cc2ccc(O)cc2)NC(=O)[C@H]([C@@H](C)O)NC(=O)[C@H](C(C)C)NC(=O)[C@@H]2CSSC[C@H](NC1=O)C(=O)N[C@@H](Cc1ccc(O)cc1)C(=O)N[C@@H](CCCCN)C(=O)N[C@@H](CCC(N)=O)C(=O)N[C@@H](CCCNC(=N)N)C(=O)N2	36.6 µM
CC(C)C[C@@H]1NC(=O)[C@H](CCCNC(=N)N)NC(=O)[C@H](CCCNC(=N)N)NC(=O)[C@@H](NC(=O)CN)CSSC[C@@H](C(=O)N[C@@H](CCCNC(=N)N)C(=O)NCC(=O)N[C@@H](CCCNC(=N)N)C(=O)O)NC(=O)[C@H](C(C)C)NC(=O)[C@H]([C@@H](C)O)NC(=O)[C@H](Cc2ccccc2)NC(=O)[C@@H]2CSSC[C@H](NC1=O)C(=O)N[C@@H](Cc1ccc(O)cc1)C(=O)N[C@@H](CCCCN)C(=O)N[C@@H](CCC(N)=O)C(=O)N[C@@H](CCCNC(=N)N)C(=O)N2	24 µM
